For orientation: GI50 means the concentration at which growth is held to half of that of the control. Lower therefore signals more potent growth inhibition.

7 molecules from ChEMBL document CHEMBL1140780, “The expedient synthesis of 1,5-benzothiazepines as a family of cytotoxic drugs” (Bioorg Med Chem Lett, 2008) can be followed below.

Data set [1] concerns HL-60. As to the kind of experiment: Photocytotoxicity against human HL60 cells irradiated with 1.25 J cm^-2 ultraviolet radiation after 72 hrs by MTT assay. The format is functional. The conditions noted are these: HL-60, light or radiation study. In short, it runs like this: (§1)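 Culture media, each with penicillin G, streptomycin and 10% FBS: HL-60 in RPMI-1640, NCTC 2544 in DMEM, LoVo in Ham's F12. Seeding was 8 × 10³ HL-60 or 5 × 10³ NCTC 2544/LoVo cells per well, 18 h at 37 °C. Drug in DMSO diluted with HBSS pH 7.2 was added for 30 min at 37 °C, then UVA applied (dose measured at 365 nm). Medium was replaced, 72 h incubation, MTT read-out. GI50 is the concentration giving 50% growth inhibition.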
For orientation: Tetrazolium assays rely on reduction of a dye to a coloured formazan, in cell work by metabolically active cells.

In data set [2] the test system is HL-60. As to the kind of experiment: Photocytotoxicity against human HL60 cells irradiated with 2.5 J cm^-2 ultraviolet radiation after 72 hrs by MTT assay. The class given is functional. The following applies: HL-60, light or radiation study. A digest of the protocol: as §1
In data set [3] the test system is LoVo. Nature of the data set: Photocytotoxicity against human LoVo cells irradiated with 1.25 J cm^-2 ultraviolet radiation after 72 hrs by MTT assay. The format is functional. The following applies: light or radiation study. In short, it runs like this: as §1
Data set [4] relates to LoVo. As to the kind of experiment: Photocytotoxicity against human LoVo cells irradiated with 2.5 J cm^-2 ultraviolet radiation after 72 hrs by MTT assay. The class given is functional. The conditions noted are these: light or radiation study. In short, it runs like this:
as §1

Data set [5] in a line: Photocytotoxicity against human NCTC 2544 cells irradiated with 2.5 J cm^-2 ultraviolet radiation after 72 hrs by MTT assay. The format is cell-based. A digest of the protocol:
as §1

Data set [6] can be described thus: Photocytotoxicity against human NCTC 2544 cells irradiated with 1.25 J cm^-2 ultraviolet radiation after 72 hrs by MTT assay. The class given is cell-based. In short, it runs like this: as §1

Each structure is given as a SMILES string.

Regarding `COc1ccc2c(c1)SC(C(=O)O)CC(c1ccc(F)cc1C)=N2` (stereo not given), the GI50 in the data set with HL-60 [1] was above 10 µM; in the data set on HL-60 [2], 10 µM.
For `Cc1cc(F)ccc1C1=Nc2ccc(Cl)cc2SC(C(=O)O)C1` (stereo not given), in that order: above 10 µM and 6.8 µM.
On to `Cc1cc(F)ccc1C1=Nc2c(Br)cccc2SC(C(=O)O)C1` (stereo not given), for which the GI50 in the data set with LoVo [3] was above 20 µM; with LoVo [4] it was 13.2 µM; with HL-60 [1], 2.5 µM; in the data set on HL-60 [2], 0.9 µM. In addition, the GI50 at 72 h in data set [5] and in data set [6] was above 20 µM each time.
Consider `Cc1cc(F)ccc1C1=Nc2c(F)cccc2SC(C(=O)O)C1` (stereo not given), for which the 50% growth inhibitory concentration (GI50) with LoVo [3] stood at 3.8 µM; in the data set with LoVo [4], 1.94 µM; with HL-60 [1] it was 6.6 µM; in the data set with HL-60 [2], 0.8 µM. Moreover, the GI50 at 72 h worked out at 2.6 µM in data set [5] and 7 µM in data set [6].
Regarding `Cc1cc(F)ccc1C1=Nc2c(Cl)cccc2SC(C(=O)O)C1` (stereo not given), the GI50 in the data set with LoVo [3] is 16.8 µM; with LoVo [4] it was 9.8 µM; in the data set on HL-60 [1] it was above 10 µM; in the data set on HL-60 [2], 6.9 µM. The 50% growth inhibitory concentration (GI50) at 72 h in data set [5] is 6.9 µM; in data set [6], above 20 µM.
Turning to `Cc1ccc2c(c1)SC(C(=O)O)CC(c1ccc(F)cc1C)=N2` (stereo not given), the GI50 is above 10 µM with HL-60 [1] and 10 µM with HL-60 [2].
For the molecule `COc1cccc2c1C(=O)c1c(O)c3c(c(O)c1C2=O)C[C@@](O)(C(=O)CO)C[C@@H]3O[C@H]1C[C@H](N)[C@H](O)[C@H](C)O1` [DOXORUBICIN], the GI50 with LoVo [3] came out at 8.54 µM; in the data set with LoVo [4], 5.48 µM; in the data set with HL-60 [1] it was 2.36 µM; with HL-60 [2], 1.45 µM. The figures for the GI50 at 72 h in data set [5] and in data set [6] were 1.32 µM and 3.04 µM, respectively.
